Measurements: ChEMBL document CHEMBL3593239, “PABA/NO lead optimization: Improved targeting of cytotoxicity to glutathione S-transferase P1-overexpressing cancer cells” (Bioorg Med Chem, 2015)
pIC50: −log10 of the molar value. Active and inactive are the calls of the source. No cut-off for these calls is given here.

Experiments:
[1] = target: T1, Glutathione S-transferase A1 (Homo sapiens, UniProt P08263); test: Drug level in phosphate buffer assessed as GSTA1 (unknown origin)-mediated compound formation from nitric oxide retained pathway treated with (Z)-1-(2-cyano-5-(4-(methylamino)benzoyloxy)-4-nitrophenoxy)-3,3-dimethyltriaz-1-ene 2-oxide at 1 uM at pH 7.4 at 37 degC after 30 mins by LC-MS/MS analysis in presence of GSH; assay type: ADME; conditions: pH 7.4, 0.5 h
T1 sequence (P08263 whole entry): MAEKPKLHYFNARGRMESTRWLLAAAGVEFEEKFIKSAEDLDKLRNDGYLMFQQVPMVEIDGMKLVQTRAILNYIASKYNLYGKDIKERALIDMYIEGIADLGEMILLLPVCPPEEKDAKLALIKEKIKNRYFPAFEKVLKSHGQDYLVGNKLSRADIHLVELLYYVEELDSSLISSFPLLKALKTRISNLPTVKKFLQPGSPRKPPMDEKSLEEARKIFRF
Summary of the method: (§1)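 Products analysed by LC–MS. The ratio is the NO-release-pathway product over the NO-retained-pathway phenolic product.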

[2] = Drug level in phosphate buffer treated with (Z)-1-(2-cyano-5-(4-(methylamino)benzoyloxy)-4-nitrophenoxy)-3,3-dimethyltriaz-1-ene 2-oxide at 1 uM at pH 7.4 at 37 degC after 30 secs by LC-MS analysis in presence of GSH; assay type: physicochemical; conditions: pH 7.4, 0.5 min
[3] = target: T1, Glutathione S-transferase A1; test: Drug metabolism in phosphate buffer assessed as ratio of GSTA1 (unknown origin)-mediated (S)-2-amino-5-((R)-1-(carboxymethylamino)-3-(2-cyano-5-hydroxy-4-nitrophenylthio)-1-oxopropan-2-ylamino)-5-oxopentanoic acid formation from nitric oxide release pathway to GSTA1 (unknown origin)-mediated (Z)-1-(2-cyano-5-hydroxy-4-nitrophenoxy)-3,3-dimethyltriaz-1-ene 2-oxide formation from nitric oxide retained pathway at 1 uM at pH 7.4 at 37 degC after 30 mins by LC-MS/MS analysis in presence of GSH; assay type: ADME; conditions: pH 7.4, 0.5 h; summary of the method: as §1
[4] = Stability of the compound in phosphate buffer assessed as first-order initial rate constant for hydrolysis at pH 7.4 at 25 degC by HPLC trapping method; assay type: physicochemical
HL-60 [5] = test: Induction of apoptosis in human HL60 cells assessed as activation of caspase 8 at >10 uM after 24 hrs by Western blot analysis; assay type: functional, cell-based
HL-60 [6] = test: Cytotoxicity against human HL60 cells assessed as growth inhibition after 72 hrs by MTT assay; assay type: functional, cell-based; conditions: HL-60, 72 h
Summary of the method: (§2)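 HL-60 and U937 cells from ATCC, grown per supplier protocol, seeded and exposed to increasing concentrations for 72 h. Viability was read with a Promega assay run per the manufacturer's protocol. Six repeats per concentration, three independent experiments. IC50 derived by curve fitting.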

[7] = Stability of the compound in phosphate buffer assessed as first-order initial rate constant for hydrolysis at pH 7.4 at 37 degC by HPLC trapping method; assay type: physicochemical
[8] = Stability of the compound in phosphate buffer assessed as pseudo-first order rate constant at pH 7.4 at 37 degC by HPLC trapping method in presence of GSH; assay type: physicochemical
[9] = target: T2, Glutathione S-transferase P (Homo sapiens, UniProt P09211); test: Prodrug conversion in phosphate buffer assessed as GSTP1 (unknown origin)-mediated nitric oxide release at 1 uM at pH 7.4 at 37 degC after 1 to 30 mins by LC/MS-MS analysis; assay type: ADME; conditions: pH 7.4, 1 µM
Summary of the method: (§3)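 Test compound at 1 µM reacted with 4 mM GSH containing 4 nM GSTP1 in 0.1 M phosphate, pH 7.4, at 37 °C. Products identified by LC–MS traces taken at 60 s and 30 min.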

HL-60 [10] = test: Induction of apoptosis in human HL60 cells assessed as cleavage of PARP at >10 uM after 24 hrs by Western blot analysis; assay type: functional, cell-based
[11] = target: T2, Glutathione S-transferase P; test: Drug metabolism in phosphate buffer assessed as formation of GSTP1 (unknown origin)-mediated (Z)-1-(5-((R)-2-((S)-4-amino-4-carboxybutanamido)-3-(carboxymethylamino)-3-oxopropylthio)-2-cyano-4-nitrophenoxy)-3,3-dimethyltriaz-1-ene 2-oxide at 1 uM at pH 7.4 at 37 degC after 5 to 30 mins by LC-MS/MS analysis in presence of GSH; assay type: ADME; conditions: pH 7.4, 1 µM; summary of the method: as §3
HL-60 [12] = test: Induction of apoptosis in human HL60 cells assessed as activation of caspase 7 at >10 uM after 24 hrs by Western blot analysis; assay type: functional, cell-based
HL-60 [13] = test: Induction of SAPK/JNK phosphorylation in human HL-60 cells at 5 to 20 uM after 24 hrs by Western blot analysis
U-937 = test: Cytotoxicity against human U937 cells assessed as growth inhibition after 72 hrs by MTT assay; assay type: functional, cell-based; conditions: U-937, 72 h; summary of the method: as §2
[14] = Drug level in phosphate buffer treated with (Z)-1-(4-cyano-5-(4-(methylamino)benzoyloxy)-2-nitrophenoxy)-3,3-dimethyltriaz-1-ene 2-oxide at 1 uM at pH 7.4 at 37 degC measured for 30 mins by LC-MS/MS analysis in presence of GSH; assay type: physicochemical; conditions: pH 7.4, 0.5 h
[15] = target: T1, Glutathione S-transferase A1; test: Drug level in phosphate buffer assessed as GSTA1 (unknown origin)-mediated compound formation from nitric oxide release pathway treated with (Z)-1-(4-cyano-5-(4-(methylamino)benzoyloxy)-2-nitrophenoxy)-3,3-dimethyltriaz-1-ene 2-oxide at 1 uM at pH 7.4 at 37 degC after 30 mins by LC-MS/MS analysis in presence of GSH; assay type: ADME; conditions: pH 7.4, 0.5 h; summary of the method: as §1
[16] = Drug level in phosphate buffer treated with (Z)-3,3-dimethyl-1-(5-(4-(methylamino)benzoyloxy)-2,4-dinitrophenoxy)triaz-1-ene 2-oxide at 1 uM at pH 7.4 at 37 degC by HPLC trapping method; assay type: physicochemical; conditions: pH 7.4, 1 µM
[17] = Drug level in phosphate buffer treated with (Z)-3,3-dimethyl-1-(5-(4-(methylamino)benzoyloxy)-2,4-dinitrophenoxy)triaz-1-ene 2-oxide at 1 uM at pH 7.4 at 37 degC after 1 to 30 mins by LC/MS-MS analysis; assay type: physicochemical; conditions: pH 7.4, 1 µM
[18] = Drug level in phosphate buffer treated with (Z)-3,3-dimethyl-1-(5-(4-(methylamino)benzoyloxy)-2,4-dinitrophenoxy)triaz-1-ene 2-oxide at 1 uM at pH 7.4 at 37 degC by HPLC trapping method in presence of GSH; assay type: physicochemical; conditions: pH 7.4, 1 µM
[19] = target: T1, Glutathione S-transferase A1; test: Drug level in phosphate buffer assessed as GSTA1 (unknown origin)-mediated compound formation from nitric oxide retained pathway treated with (Z)-3,3-dimethyl-1-(5-(4-(methylamino)benzoyloxy)-2,4-dinitrophenoxy)triaz-1-ene 2-oxide at 1 uM at pH 7.4 at 37 degC after 30 mins by LC-MS/MS analysis in presence of GSH; assay type: ADME; conditions: pH 7.4, 0.5 h; summary of the method: as §1
[20] = target: T1, Glutathione S-transferase A1; test: Drug level in phosphate buffer assessed as GSTA1 (unknown origin)-mediated compound formation from nitric oxide release pathway treated with (Z)-3,3-dimethyl-1-(5-(4-(methylamino)benzoyloxy)-2,4-dinitrophenoxy)triaz-1-ene 2-oxide at 1 uM at pH 7.4 at 37 degC after 30 mins by LC-MS/MS analysis in presence of GSH; assay type: ADME; conditions: pH 7.4, 0.5 h; summary of the method: as §1
[21] = Drug level in phosphate buffer treated with (Z)-3,3-dimethyl-1-(5-(4-(methylamino)benzoyloxy)-2,4-dinitrophenoxy)triaz-1-ene 2-oxide at 1 uM at pH 7.4 at 25 degC by HPLC trapping method; assay type: physicochemical; conditions: pH 7.4, 1 µM
[22] = Drug level in phosphate buffer treated with (Z)-1-(4-cyano-5-(4-(methylamino)benzoyloxy)-2-nitrophenoxy)-3,3-dimethyltriaz-1-ene 2-oxide at 1 uM at pH 7.4 at 37 degC after 30 secs by LC-MS analysis in presence of GSH; assay type: physicochemical; conditions: pH 7.4, 0.5 min

T2 sequence (P09211 whole entry): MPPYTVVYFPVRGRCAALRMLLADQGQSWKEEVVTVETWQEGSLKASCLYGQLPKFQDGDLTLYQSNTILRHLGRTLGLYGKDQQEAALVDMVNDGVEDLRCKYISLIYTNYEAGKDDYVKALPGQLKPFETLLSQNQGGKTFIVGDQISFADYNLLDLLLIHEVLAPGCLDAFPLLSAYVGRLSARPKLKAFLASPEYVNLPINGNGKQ

## CN(C)/[N+]([O-])=N/Oc1cc(O)c([N+](=O)[O-])cc1C#N
[1]
  Drug metabolism: metabolite_detected
[2]
  Drug metabolism: metabolite_detected

## CNc1ccc(C(=O)Oc2cc(O/N=[N+](\[O-])N(C)C)c(C#N)cc2[N+](=O)[O-])cc1
[3]
  Ratio: 1
[4]
  K: 3.3 ×10⁻⁵ /s
HL-60 [5]
  Activity: Active
HL-60 [6]
  pIC50: 4.70
[7]
  K: 2.1 ×10⁻⁴ /s
[8]
  K: 2.1 ×10⁻³ /s
[9]
  Drug metabolism: metabolite_detected
HL-60 [10]
  Activity: Active
[11]
  Drug metabolism: metabolite_detected
HL-60 [12]
  Activity: Active
HL-60 [13]
  Activity: Active
U-937
  pIC50: 4.82

## N#Cc1cc([N+](=O)[O-])c(SC[C@H](NC(=O)CC[C@H](N)C(=O)O)C(=O)NCC(=O)O)cc1O
[14]
  Drug metabolism: metabolite_detected
[15]
  Drug metabolism: metabolite_detected

## CN(C)/[N+]([O-])=N\Oc1cc(O)c([N+](=O)[O-])cc1[N+](=O)[O-]
[16]
  Drug metabolism: metabolite_detected
[17]
  Drug metabolism: metabolite_detected
[18]
  Drug metabolism: metabolite_detected
[19]
  Drug metabolism: metabolite_detected

## N[C@@H](CCC(=O)N[C@@H](CSc1cc(O)c([N+](=O)[O-])cc1[N+](=O)[O-])C(=O)NCC(=O)O)C(=O)O
[17]
  Drug metabolism: metabolite_detected
[20]
  Drug metabolism: metabolite_detected

## CN(C)/[N+]([O-])=N/Oc1cc(SC[C@H](NC(=O)CC[C@H](N)C(=O)O)C(=O)NCC(=O)O)c([N+](=O)[O-])cc1[N+](=O)[O-]
[18]
  Drug metabolism: metabolite_detected

## CNc1ccc(C(=O)O)cc1
[17]
  Drug metabolism: metabolite_detected
[21]
  Drug metabolism: metabolite_detected
[2]
  Drug metabolism: metabolite_detected

## CNc1ccc(C(=O)SC[C@H](NC(=O)CC[C@H](N)C(=O)O)C(=O)NCC(=O)O)cc1
[22]
  Drug metabolism: metabolite_detected
[17]
  Drug metabolism: metabolite_detected
[14]
  Drug metabolism: metabolite_detected
[2]
  Drug metabolism: metabolite_detected
